Measurements reported in publication PMC4527528 (Chemistry & biology, 2015).

Legend:
ABHD3 = biological target: T1, ABHD3 (Homo sapiens, UniProt Q8WU67); test: ABPP-SILAC, in situ treatment of PC3 cells; assay type: cell-based; settings: 4 h, FP-biotin probe
T1 sequence (Q8WU67 1-409): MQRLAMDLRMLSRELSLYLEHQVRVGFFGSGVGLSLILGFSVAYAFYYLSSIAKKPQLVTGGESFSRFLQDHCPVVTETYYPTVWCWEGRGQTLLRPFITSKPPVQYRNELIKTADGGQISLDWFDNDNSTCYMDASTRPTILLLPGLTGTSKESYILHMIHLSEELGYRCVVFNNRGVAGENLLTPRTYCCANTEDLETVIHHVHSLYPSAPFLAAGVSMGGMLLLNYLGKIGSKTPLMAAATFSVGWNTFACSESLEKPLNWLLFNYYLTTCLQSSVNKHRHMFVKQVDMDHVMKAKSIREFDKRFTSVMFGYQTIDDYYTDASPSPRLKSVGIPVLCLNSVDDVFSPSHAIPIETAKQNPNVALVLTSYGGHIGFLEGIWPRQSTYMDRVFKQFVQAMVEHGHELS
In short: (§1)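 Heavy-isotope PC3 cells (RPMI plus serum, grown to confluency) get fresh medium with test compound; light cells get DMSO. Incubated 4 h at 37 °C, 5% CO2, then PBS-washed and sonicated in PBS. Proteomes (2 mg/mL) labelled with FP-biotin (2.5 µM, 1 h) or ABC45 (5 µM, 1 h), then CuAAC to biotin-azide. Heavy and light combined, streptavidin-enriched, trypsin-digested on bead, analysed by LC-MS/MS; SILAC ratios; two independent experiments.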

ABHD4 [1] = biological target: T2, ABHD4 (Homo sapiens, UniProt Q8TB40); test: ABPP-SILAC, in situ treatment of PC3 cells; assay type: cell-based; settings: 4 h, FP-biotin probe
T2 sequence (Q8TB40 1-342): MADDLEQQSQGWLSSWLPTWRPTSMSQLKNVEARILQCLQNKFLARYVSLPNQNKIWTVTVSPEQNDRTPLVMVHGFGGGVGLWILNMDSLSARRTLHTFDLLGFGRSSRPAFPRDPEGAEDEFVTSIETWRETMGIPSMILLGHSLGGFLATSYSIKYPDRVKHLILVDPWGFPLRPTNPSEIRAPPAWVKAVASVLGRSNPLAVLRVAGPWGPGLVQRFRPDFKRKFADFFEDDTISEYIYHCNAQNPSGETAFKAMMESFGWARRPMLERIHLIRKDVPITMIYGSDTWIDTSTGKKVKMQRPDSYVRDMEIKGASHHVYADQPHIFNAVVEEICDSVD
In short: as §1

ABHD4 [2] = biological target: T2, ABHD4; test: Gel-based competitive ABPP; assay type: biochemical; settings: combined transfected HEK293T lysate
PPT1 [3] = biological target: T3, PPT1 (Homo sapiens, UniProt P50897); test: ABPP-SILAC with ABC45 probe, in situ treatment of PC3 cells; assay type: cell-based; settings: 1 µM, 4 h, ABC45 probe (5 µM, 1 h)
T3 sequence (P50897 28-306): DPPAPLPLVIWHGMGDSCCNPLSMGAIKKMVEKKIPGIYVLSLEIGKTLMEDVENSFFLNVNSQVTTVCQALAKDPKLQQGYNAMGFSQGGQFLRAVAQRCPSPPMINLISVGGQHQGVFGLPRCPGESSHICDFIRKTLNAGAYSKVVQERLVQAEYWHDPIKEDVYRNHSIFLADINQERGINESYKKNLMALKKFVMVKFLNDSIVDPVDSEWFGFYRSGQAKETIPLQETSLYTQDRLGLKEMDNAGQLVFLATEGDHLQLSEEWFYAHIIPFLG
In short: as §1

PPT1 [4] = biological target: T3, PPT1; test: In situ competitive ABPP; assay type: cell-based; settings: transfected HEK293T cells
In short: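 HEK293T cells transiently transfected with human PPT1 are grown to confluency in DMEM plus serum. Treated in fresh medium with test compound or DMSO, 4 h, 37 °C, 5% CO2. Washed, sonicated in PBS, and lysates labelled with the ABC45 click probe. Rhodamine-azide added by CuAAC; PNGaseF deglycosylation for the blockade test; SDS-PAGE and in-gel fluorescence.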

Cytotoxicity = assay type: cell-based; settings: read-out: cell toxicity IC50
PPT1 [5] = biological target: T4, PPT1 (Mus musculus, UniProt O88531); test: In vivo gel-based ABPP of mouse tissues; settings: C57BL6 mice, intraperitoneal, 4 h, central and peripheral tissues
T4 sequence (O88531 28-306): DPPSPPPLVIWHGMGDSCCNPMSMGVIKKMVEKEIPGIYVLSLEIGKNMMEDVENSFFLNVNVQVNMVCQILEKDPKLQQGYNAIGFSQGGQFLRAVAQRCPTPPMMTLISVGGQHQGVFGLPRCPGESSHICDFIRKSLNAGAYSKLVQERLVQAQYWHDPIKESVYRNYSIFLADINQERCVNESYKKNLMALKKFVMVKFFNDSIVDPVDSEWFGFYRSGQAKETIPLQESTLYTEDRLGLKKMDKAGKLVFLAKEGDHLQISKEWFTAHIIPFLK
In short: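 C57Bl/6 mice dosed intraperitoneally across 1–40 mg/kg in saline/ethanol/emulphor 18:1:1 (v/v/v), or vehicle. After 4 h, isoflurane anaesthesia, cervical dislocation and tissue harvest. Tissue proteomes (1 mg/mL) labelled with ABC45 (1 µM, 60 min) and rhodamine-azide by CuAAC, PNGaseF-treated after labelling, resolved by SDS-PAGE and scanned for fluorescence.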

ABHD4 [6] = biological target: T2, ABHD4; assay type: biochemical; settings: in vitro, lysates from ABHD4-transfected HEK293T cells
endogenous PPT1 = biological target: T5, endogenous PPT1 (Homo sapiens, UniProt P50897); test: MU-6S-Palm-βD-Glc substrate assay after in situ treatment of PC3 cells; assay type: cell-based; settings: 500 nM, 4 h
T5 sequence (P50897 28-306): T3 sequence (P50897 28-306)
In short: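 PC3 cells (RPMI plus serum, confluent) treated in situ with test compound or DMSO for 4 h at 37 °C, 5% CO2, then washed and sonicated in PBS. Lysate PPT1 activity measured with MU-6S-Palm-βD-Glc: thioester hydrolysis, then sweet almond β-glucosidase releases 4-methylumbelliferone, read by fluorescence. Activity compared with DMSO controls; three independent experiments.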

serine hydrolases = test: ABPP-SILAC serine hydrolase selectivity profile in PC3 cells; assay type: cell-based, human; settings: PC3 cells in situ, 1 or 0.1 µM, 4 h; ABHD6 and CPVL
In short: as §1

**Q.** With `O=C(ON1C(=O)C2CN(Cc3ccc(Oc4ccccc4)cc3)CCN2C1=O)N1CCC(c2ccccc2)CC1` (centres unmarked) [ABC47] as the compound, how does the “inhibition of ABHD3” value (ABHD3; 0.5 µM) read?
**A.** The value was “inhibit both ABHD3 and ABHD4”.

**Q.** And the “inhibition of ABHD4” value (ABHD4 [1]; 0.5 µM)?
**A.** The value was “inhibit both ABHD3 and ABHD4”.

**Q.** With `COc1ccc(N2CCN(C(=O)ON3C(=O)C4CN(Cc5ccc(Oc6ccccc6)cc5)CCN4C3=O)CC2)cc1` (centres unmarked) [ABC34] as the compound, how does the “preference for ABHD4 over ABHD3” value (ABHD4 [2]) read?
**A.** Its value is “preferentially inhibited ABHD4 over ABHD3”.

**Q.** And the “inhibition of ABHD3” value (ABHD3; 1 µM)?
**A.** The value was ~ 80%.

**Q.** And the “inhibition of ABHD4” value (ABHD4 [1]; 1 µM)?
**A.** The value was “completely inhibited”.

**Q.** What about the “inhibition of PPT1” value (PPT1 [3]) of the same compound?
**A.** The value was “more than 90%”.

**Q.** And the “blockade of ABC45 reactivity of recombinant human PPT1” value (PPT1 [4]; 5 µM, 4 h)?
**A.** The value was “blocked”.

**Q.** What does the source list for `COc1ccc(N2CCN(C(=O)ON3C(=O)C4CN(CC5CCN(Cc6ccccc6)CC5)CCN4C3=O)CC2)cc1` (centres unmarked) [ABC44]?
**A.** IC50 (Cytotoxicity): > 50 µM; dose producing near-complete blockade of PPT1 (PPT1 [5]): 1 to 5 mg/kg; effect on NAPE hydrolysis activity of ABHD4 (ABHD4 [6]): neither ABC44 (17) nor the LYPLA1/2 inhibitor JJH254 (7) altered; 4-MU-6S-Palm-βD-Glc hydrolysis activity compared to DMSO-treated control cells (endogenous PPT1): substantial reductions; reduction in endogenous PPT1 activity (endogenous PPT1): 90%; cross-reactive serine hydrolase activities (serine hydrolases): two of the >40 quantified SH activities; in situ inhibition of hPPT1 (PPT1 [4]; 200 nM): complete inhibition
